In ChEMBL document CHEMBL1137629, “Antiproliferative effect of dihydroxyacetone on Trypanosoma brucei bloodstream forms: cell cycle progression, subcellular alterations, and cell death” (Antimicrob Agents Chemother, 2007):
Calls of active or inactive are those of the source. The calls are words filed in the database; no cut-off is given here.

Key:
[1] = tested on: Trypanosoma brucei; assay: Trypanocidal activity against Trypanosoma brucei bloodstream form assessed as induction of autophagy at 5 uM after 24 hrs by transmission electron microscopy; format: functional, organism-based
How it was run: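 Autophagy positive control. Bloodstream forms treated with 5 μM rapamycin (from a 50 mM ethanol stock), processed by glutaraldehyde/osmium fixation, uranyl acetate staining, resin embedding and sectioning for transmission electron microscopy.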

[2] = tested on: Trypanosoma brucei; assay: Induction of apoptosis-like programmed cell death in Trypanosoma brucei bloodstream form assessed as loss of mitochondrial-membrane potential at 100 nM after 24 hrs by TMRE staining; format: functional
How it was run: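 T. brucei MITat 1.2 (EATRO 427) bloodstream forms were grown axenically at 37°C, 5% CO₂ and exposed to DHA for 24 h. Cells at 10⁶/ml were stained with 25 nM TMRE in culture medium for 30 min at 37°C and read at once by flow cytometry. Depolarization control: valinomycin 100 nM. Lower fluorescence signifies lost membrane potential.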

| Structure (SMILES) | Activity [1] | Activity [2] |
| --- | --- | --- |
| CO[C@H]1C[C@@H]2CC[C@@H](C)[C@@](O)(O2)C(=O)C(=O)N2CCCC[C@H]2C(=O)O[C@H]([C@H](C)C[C@@H]2CC[C@@H](O)[C@H](OC)C2)CC(=O)[C@H](C)/C=C(\C)[C@@H](O)[C@@H](OC)C(=O)[C@H](C)C[C@H](C)/C=C/C=C/C=C/1C | Active | – |
| CC(C)[C@@H]1NC(=O)[C@H](C)OC(=O)[C@@H](C(C)C)NC(=O)[C@@H](C(C)C)OC(=O)[C@H](C(C)C)NC(=O)[C@H](C)OC(=O)[C@@H](C(C)C)NC(=O)[C@@H](C(C)C)OC(=O)[C@H](C(C)C)NC(=O)[C@H](C)OC(=O)[C@@H](C(C)C)NC(=O)[C@@H](C(C)C)OC1=O [VALINOMYCIN] | – | 97.3% |
